In ChEMBL document CHEMBL1132974 (J Med Chem, 2000):
Several values for one entry are separate records, joined by “and”; a condition that tells them apart may be missing. Equal entries are not always repeated. Each block holds one compound with its values, some of them ahead of it.

Assays:
[1] = target: Serotonin 3 (5-HT3) receptor; test: Compound was evaluated for its antagonist affinity towards 5-hydroxytryptamine 3 receptor of guinea pig; type: functional, Cavia porcellus
How it was run: (§1)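 Functional antagonism assays in guinea-pig tissues, each run with 1 µM mepyramine present: M3 (whole ileum), β1 (right atrium), 5-HT1B (iliac artery), 5-HT3 (quiescent ileal longitudinal muscle with myenteric plexus). Results are given as apparent pA2, or pD'2 when only curve depression occurred.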

[2] = target: Histamine H1 receptor (Cavia porcellus) (UniProt P31389); test: concentration of mepyramine was determined; value ranges from 1 to 30; type: functional
Chain of Histamine H1 receptor (Cavia porcellus) (P31389 whole entry): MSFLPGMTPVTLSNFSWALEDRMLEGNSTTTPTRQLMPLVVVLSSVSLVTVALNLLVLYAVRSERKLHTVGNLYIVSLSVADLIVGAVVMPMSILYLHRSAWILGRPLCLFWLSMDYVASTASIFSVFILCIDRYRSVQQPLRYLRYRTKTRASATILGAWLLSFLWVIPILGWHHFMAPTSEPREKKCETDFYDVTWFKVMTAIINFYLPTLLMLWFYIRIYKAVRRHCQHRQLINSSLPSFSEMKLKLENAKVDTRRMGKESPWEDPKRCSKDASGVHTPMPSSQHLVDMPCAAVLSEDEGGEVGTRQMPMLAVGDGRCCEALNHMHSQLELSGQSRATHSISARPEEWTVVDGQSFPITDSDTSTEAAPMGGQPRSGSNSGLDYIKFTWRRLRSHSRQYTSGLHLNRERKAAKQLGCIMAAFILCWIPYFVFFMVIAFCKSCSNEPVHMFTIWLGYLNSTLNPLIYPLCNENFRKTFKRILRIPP
How it was run: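 Guinea-pig ileum segments (either sex), mounted isotonically (0.5 g preload) at 37 °C in aerated Tyrode's with 0.1 µM atropine. […] Full pA2 was taken from an Arunlakshana-Schild plot with the slope constrained to unity.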

[3] = target: Histamine H1 receptor (Cavia porcellus) (UniProt P31389); test: The compound was evaluated for intrinsic activity i.e. maximum histamine controls relative to contraction evoked by 10 uM PGF2-alpha; type: functional
How it was run: (§2)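 Endothelium-denuded guinea-pig aortic rings, set up as in the contraction assay, challenged twice with PGF2α (10 µM). Rings were precontracted with a threshold PGF2α level (usually 0.4–1.5 µM, 10–20% of the 10 µM response).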

[4] = target: Histamine H1 receptor (Cavia porcellus) (UniProt P31389); test: The compound was evaluated for intrinsic activity i.e. second curves of histamine controls set to 100%, aorta primed with histamine; termed: intrinsic activity
[5] = target: Histamine H1 receptor (Cavia porcellus) (UniProt P31389); test: Negative logarithm of receptor dissociation constant Kp was reported guinea pig ileal whole segment; type: functional
How it was run: (§3)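 Guinea-pig ileum (0.1 µM atropine, 37 °C Tyrode's). […] Where several partial-agonist concentrations were used, the overall value comes from a Kaumann-Marano plot with slope constrained to unity.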

[6] = target: Histamine H1 receptor (Cavia porcellus) (UniProt P31389); test: Antagonist effects was studied on contraction of guinea-pig ileum preparation; value ranges from 3 to 30; f means observed by Kaumann-Marano plot; type: functional, tissue-based
[7] = target: Histamine H1 receptor (Cavia porcellus) (UniProt P31389); test: Intrinsic activity was reported in guinea pig ileum whole segment; type: functional, tissue-based
[8] = target: Histamine H1 receptor (Rattus norvegicus) (UniProt P31390); test: maximum relaxation evoked by carbachol in relaxed rat aortic rings with intact endothelium, submaximally precontracted with 15.8 nM U-46,619; type: functional, tissue-based; settings: Aorta
Target sequence in this assay (P31390 whole entry): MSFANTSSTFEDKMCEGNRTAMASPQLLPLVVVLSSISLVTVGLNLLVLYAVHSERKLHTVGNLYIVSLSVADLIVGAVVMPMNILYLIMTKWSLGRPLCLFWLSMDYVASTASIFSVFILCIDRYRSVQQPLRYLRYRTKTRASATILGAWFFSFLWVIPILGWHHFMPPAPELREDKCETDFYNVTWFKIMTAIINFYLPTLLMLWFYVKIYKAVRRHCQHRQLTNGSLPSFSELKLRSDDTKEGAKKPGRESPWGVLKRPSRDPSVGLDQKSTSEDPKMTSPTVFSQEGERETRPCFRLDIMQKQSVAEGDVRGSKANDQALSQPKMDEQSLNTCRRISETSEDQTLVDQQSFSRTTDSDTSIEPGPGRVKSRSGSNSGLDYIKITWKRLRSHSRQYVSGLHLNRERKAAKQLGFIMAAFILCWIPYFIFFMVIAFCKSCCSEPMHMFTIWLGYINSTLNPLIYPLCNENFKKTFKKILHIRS

[9] = target: Histamine H1 receptor (Rattus norvegicus) (UniProt P31390); test: Intrinsic activity of the histamine as reported in relaxed rat aortic rings with intact endothelium, submaximally precontracted with 15.8 nM U-46,619; type: functional, tissue-based; settings: Aorta
Target sequence in this assay (P31390 whole entry): as above

[10] = target: 5-hydroxytryptamine receptor 2A (Rattus norvegicus, UniProt P14842); test: Compound was evaluated for its antagonist affinity towards 5-hydroxytryptamine 2A receptor of rat; type: functional; settings: read-out: pA2 (converted)
Chain of 5-hydroxytryptamine receptor 2A (P14842 whole entry): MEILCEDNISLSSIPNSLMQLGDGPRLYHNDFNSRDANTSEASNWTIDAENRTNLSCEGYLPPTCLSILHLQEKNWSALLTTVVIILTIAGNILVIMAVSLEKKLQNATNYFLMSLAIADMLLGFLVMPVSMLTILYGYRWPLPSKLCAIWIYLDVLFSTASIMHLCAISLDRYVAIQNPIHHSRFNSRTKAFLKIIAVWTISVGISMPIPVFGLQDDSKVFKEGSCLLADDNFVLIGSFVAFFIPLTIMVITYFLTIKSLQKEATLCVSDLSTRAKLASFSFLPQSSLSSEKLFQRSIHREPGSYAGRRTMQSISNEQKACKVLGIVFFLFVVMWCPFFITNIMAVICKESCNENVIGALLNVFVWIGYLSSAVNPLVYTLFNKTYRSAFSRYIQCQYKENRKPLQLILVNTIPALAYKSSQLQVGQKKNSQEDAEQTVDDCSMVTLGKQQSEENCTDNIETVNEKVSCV
How it was run: (§4)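 Functional antagonism in rat tissues: α1D (thoracic aorta), 5-HT2A (tail artery), 5-HT4 (oesophageal tunica muscularis mucosae). Results are given as apparent pA2 from single-concentration rightward shifts, or pD'2 when only curve depression occurred.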

[11] = target: Muscarinic acetylcholine receptor M3 (Cavia porcellus, UniProt Q8VH26); test: Compound was evaluated for its antagonist affinity towards Muscarinic acetylcholine receptor M3 of guinea pig; type: functional; settings: read-out: pA2 (converted); how it was run: as §1
Chain of Muscarinic acetylcholine receptor M3 (Q8VH26 whole entry): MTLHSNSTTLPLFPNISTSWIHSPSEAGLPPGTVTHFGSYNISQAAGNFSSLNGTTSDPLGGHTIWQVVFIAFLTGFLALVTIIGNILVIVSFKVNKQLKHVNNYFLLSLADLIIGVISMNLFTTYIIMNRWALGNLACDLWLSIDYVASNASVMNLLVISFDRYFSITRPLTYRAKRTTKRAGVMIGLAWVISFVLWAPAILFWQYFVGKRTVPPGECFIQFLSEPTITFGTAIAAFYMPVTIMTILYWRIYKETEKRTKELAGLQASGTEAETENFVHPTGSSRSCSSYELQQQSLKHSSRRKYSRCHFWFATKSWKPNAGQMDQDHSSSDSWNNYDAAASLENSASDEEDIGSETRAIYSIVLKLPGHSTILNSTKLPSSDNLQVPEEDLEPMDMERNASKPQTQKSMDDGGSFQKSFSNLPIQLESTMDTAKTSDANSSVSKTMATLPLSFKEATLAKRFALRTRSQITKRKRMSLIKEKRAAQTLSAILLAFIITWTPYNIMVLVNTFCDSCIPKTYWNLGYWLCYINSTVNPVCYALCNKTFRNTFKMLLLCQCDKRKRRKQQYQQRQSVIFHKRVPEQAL

[12] = target: 5-hydroxytryptamine receptor 1B (Cavia porcellus); test: Compound was evaluated for its antagonist affinity towards 5-hydroxytryptamine 1B receptor of guinea pig; settings: read-out: pA2 (converted)
Histamine H1 receptor [13] = target: T1, Histamine H1 receptor (Cavia porcellus, UniProt P31389); test: Effective concentration for agonist activity in guinea pig ileum whole segment; type: functional, tissue-based
T1 sequence (P31389 whole entry): as the sequence (P31389 whole entry) above

[14] = target: Histamine H1 receptor (Cavia porcellus) (UniProt P31389); test: Negative logarithm of receptor dissociation constant Kp was reported in guinea pig ileum whole segment; type: functional, tissue-based; how it was run: as §3
[15] = target: 5-hydroxytryptamine receptor 4 (Rattus norvegicus, UniProt Q62758); test: Compound was evaluated for its antagonist affinity towards 5-hydroxytryptamine 4 receptor of rat; type: functional; settings: read-out: pA2 (converted); how it was run: as §4
Chain of 5-hydroxytryptamine receptor 4 (Q62758 whole entry): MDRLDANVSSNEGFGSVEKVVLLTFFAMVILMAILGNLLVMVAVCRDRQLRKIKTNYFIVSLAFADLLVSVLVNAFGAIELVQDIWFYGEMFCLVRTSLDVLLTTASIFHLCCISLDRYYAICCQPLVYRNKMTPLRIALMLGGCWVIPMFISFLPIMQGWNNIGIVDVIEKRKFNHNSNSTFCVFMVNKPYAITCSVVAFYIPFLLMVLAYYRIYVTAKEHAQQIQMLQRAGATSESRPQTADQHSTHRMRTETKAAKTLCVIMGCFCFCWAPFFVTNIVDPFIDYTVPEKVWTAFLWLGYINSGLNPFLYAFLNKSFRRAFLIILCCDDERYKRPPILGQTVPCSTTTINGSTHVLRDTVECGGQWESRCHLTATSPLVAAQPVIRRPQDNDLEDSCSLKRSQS

Histamine H2 receptor = Histamine H2 receptor (Cavia porcellus, UniProt P47747); test: Compound was evaluated for its antagonist affinity towards Histamine H2 receptor of guinea pig; type: functional; settings: read-out: pA2 (converted)
Chain of Histamine H2 receptor (P47747 whole entry): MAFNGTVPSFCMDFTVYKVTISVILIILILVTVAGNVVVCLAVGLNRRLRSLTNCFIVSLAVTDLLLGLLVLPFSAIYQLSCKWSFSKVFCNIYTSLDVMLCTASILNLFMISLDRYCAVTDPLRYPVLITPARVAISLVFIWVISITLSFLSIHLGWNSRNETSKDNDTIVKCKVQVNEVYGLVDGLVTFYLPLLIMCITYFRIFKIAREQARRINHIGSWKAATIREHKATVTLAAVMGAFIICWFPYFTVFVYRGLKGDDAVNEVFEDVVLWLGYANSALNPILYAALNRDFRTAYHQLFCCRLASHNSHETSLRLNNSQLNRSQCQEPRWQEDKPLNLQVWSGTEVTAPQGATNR

Histamine H1 receptor [16] = target: T1, Histamine H1 receptor; test: Compound was evaluated for mepyramine antagonism effects in guinea pig aorta (contraction) at a mepyramine concentration of 100 nM; type: functional, tissue-based; settings: read-out: pA2 (converted)
How it was run: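 Guinea-pig aortic rings with endothelium damaged, isometric (10 mN), 37 °C Krebs-Henseleit. Agonist curves were run with mepyramine (100 nM, about 60 min) after threshold PGF2α precontraction. Apparent pA2 = −log c + log(r−1).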

Histamine H1 receptor [17] = target: Histamine H1 receptor (Rattus norvegicus, UniProt P31390); test: Effective concentration for agonism activity in relaxed rat aortic rings with intact endothelium, submaximally precontracted with 15.8 nM U-46,619; type: functional, tissue-based, Aorta
Chain of Histamine H1 receptor (Rattus norvegicus, UniProt P31390) (P31390 whole entry): as the sequence (P31390 whole entry) above

Histamine H1 receptor [18] = target: T1, Histamine H1 receptor; test: Antagonism of guinea pig ileum contraction at 100 nM mepyramine; type: functional, tissue-based; settings: read-out: pA2 (converted)
How it was run: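 Guinea-pig whole ileal segments (2.0–2.5 cm), isotonic, preload 0.5 g, Tyrode's at 37 °C, 95% O2/5% CO2, with 0.1 µM atropine throughout. […] Apparent pA2 = −log c + log(r−1); full pA2 from Schild plot, slope fixed at 1.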

[19] = target: Beta-1 adrenergic receptor (Cavia porcellus, UniProt B0FL73); test: Compound was evaluated for its antagonist affinity towards Beta-1 adrenergic receptor of guinea pig; type: functional; settings: read-out: pA2 (converted); how it was run: as §1
Chain of Beta-1 adrenergic receptor (B0FL73 whole entry): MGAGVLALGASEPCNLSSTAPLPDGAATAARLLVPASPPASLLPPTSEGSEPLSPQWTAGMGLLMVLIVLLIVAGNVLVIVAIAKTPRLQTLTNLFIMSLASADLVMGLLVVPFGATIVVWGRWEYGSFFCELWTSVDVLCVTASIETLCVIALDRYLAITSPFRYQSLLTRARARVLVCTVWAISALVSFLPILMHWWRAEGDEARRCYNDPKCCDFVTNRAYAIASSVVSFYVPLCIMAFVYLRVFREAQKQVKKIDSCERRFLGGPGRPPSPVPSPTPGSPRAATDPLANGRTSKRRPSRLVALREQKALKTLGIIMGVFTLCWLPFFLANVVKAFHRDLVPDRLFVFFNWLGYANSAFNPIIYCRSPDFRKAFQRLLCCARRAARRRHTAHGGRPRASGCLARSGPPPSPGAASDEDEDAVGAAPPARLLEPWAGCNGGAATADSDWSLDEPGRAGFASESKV

[20] = target: Histamine H1 receptor (Rattus norvegicus) (UniProt P31390); test: The compound was evaluated for intrinsic activity in relaxed rat aortic rings with intact endothelium, submaximally precontracted with 15.8 nM U-46,619; type: functional, tissue-based; parameters: unit not given here; settings: Aorta
Target sequence in this assay (P31390 whole entry): as the sequence (P31390 whole entry) above

[21] = target: Histamine H1 receptor (Rattus norvegicus) (UniProt P31390); test: Compound was evaluated for mepyramine antagonism effects in rat aorta (relaxation) at a mepyramine concentration of 100 nM; settings: read-out: pA2 (converted)
Target sequence in this assay (P31390 whole entry, looked up): as the sequence (P31390 whole entry) above

Histamine H1 receptor [22] = target: T1, Histamine H1 receptor; test: (§5) Effective concentration for agonism activity in Endothelium-Denuded guinea pig aortic segment; type: functional, tissue-based, Aorta
How it was run: (§6)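 Guinea-pig thoracic aortic rings (2–4 mm), endothelium rubbed off, isometric (10 mN), modified Krebs-Henseleit (1.80 mM Ca2+), 37 °C. Cimetidine, corticosterone and cocaine (30 µM each), prazosin and yohimbine (0.3 µM each) and propranolol (0.1 µM) were present. […] The pEC50 shift was corrected using untreated control preparations.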

Histamine H3 receptor = Histamine H3 receptor (Cavia porcellus, UniProt Q9JI35); test: Compound was evaluated for its antagonist affinity towards Histamine H3 receptor of guinea pig; type: functional; settings: read-out: pA2 (converted)
Chain of Histamine H3 receptor (Q9JI35 whole entry): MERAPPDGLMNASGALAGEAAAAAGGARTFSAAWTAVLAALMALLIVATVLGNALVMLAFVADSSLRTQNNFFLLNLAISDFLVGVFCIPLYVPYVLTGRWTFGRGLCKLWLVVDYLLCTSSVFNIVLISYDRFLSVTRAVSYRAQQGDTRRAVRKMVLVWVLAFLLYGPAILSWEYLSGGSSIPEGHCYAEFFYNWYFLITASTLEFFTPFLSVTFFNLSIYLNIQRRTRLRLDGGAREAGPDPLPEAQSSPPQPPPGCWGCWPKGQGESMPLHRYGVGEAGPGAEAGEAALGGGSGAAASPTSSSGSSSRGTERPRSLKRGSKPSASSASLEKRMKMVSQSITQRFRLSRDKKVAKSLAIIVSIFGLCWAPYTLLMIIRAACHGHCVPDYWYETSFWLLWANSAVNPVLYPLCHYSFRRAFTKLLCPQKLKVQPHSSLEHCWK
How it was run: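 Electrically stimulated guinea-pig ileal longitudinal muscle with myenteric plexus, isometric (7.5 mN). Cumulative (R)-α-methylhistamine curves were run with and without test compound (20 min), with 1 µM mepyramine present. Values were apparent pA2, or pD'2 where curves were depressed.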

[23] = target: T2, Alpha-1D adrenergic receptor (Rattus norvegicus, UniProt P23944); test: Compound was evaluated for its antagonist affinity towards Alpha-1D adrenergic receptor of rat; type: functional; settings: read-out: pA2 (converted); how it was run: as §4
T2 sequence (P23944 whole entry): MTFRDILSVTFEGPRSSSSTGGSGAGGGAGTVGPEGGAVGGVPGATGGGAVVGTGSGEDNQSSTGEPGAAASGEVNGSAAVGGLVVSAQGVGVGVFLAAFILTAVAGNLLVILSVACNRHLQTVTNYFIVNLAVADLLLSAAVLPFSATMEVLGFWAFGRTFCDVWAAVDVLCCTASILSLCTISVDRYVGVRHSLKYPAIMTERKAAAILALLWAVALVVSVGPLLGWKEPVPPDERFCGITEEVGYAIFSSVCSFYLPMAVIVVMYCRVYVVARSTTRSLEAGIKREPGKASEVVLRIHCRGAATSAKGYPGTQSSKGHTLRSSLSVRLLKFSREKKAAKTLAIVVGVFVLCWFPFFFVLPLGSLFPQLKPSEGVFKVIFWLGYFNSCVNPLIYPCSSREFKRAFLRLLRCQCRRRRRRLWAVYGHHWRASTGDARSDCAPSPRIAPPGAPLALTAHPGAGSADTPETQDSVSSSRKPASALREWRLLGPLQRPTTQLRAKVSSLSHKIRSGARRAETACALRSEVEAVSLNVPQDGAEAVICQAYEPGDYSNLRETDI

Histamine H1 receptor [24] = target: T1, Histamine H1 receptor; test: (§7) Effective concentration for agonism activity in endothelium-denuded guinea pig aortic segment; type: functional, tissue-based, Aorta; how it was run: as §6
[25] = target: Histamine H1 receptor (Cavia porcellus) (UniProt P31389); test: Intrinsic activity was reported in guinea pig ileum whole segment.; type: functional, tissue-based
[26] = target: Histamine H1 receptor (Rattus norvegicus) (UniProt P31390); test: Relative potency was recorded in relaxed rat aortic rings with intact endothelium, submaximally precontracted with 15.8 nM U-46,619; value ranges from 244 to 450.; type: functional, tissue-based; settings: Aorta
Target sequence in this assay (P31390 whole entry): as the sequence (P31390 whole entry) above

[27] = target: Histamine H1 receptor (Rattus norvegicus) (UniProt P31390); test: concentration of mepyramine was determined
Target sequence in this assay (P31390 whole entry, looked up): as the sequence (P31390 whole entry) above

[28] = target: Histamine H1 receptor (Cavia porcellus) (UniProt P31389); test: Relative potency in guinea pig ileum whole segment; value ranges from 51 to 88; type: functional, tissue-based
Cavia porcellus [29] = species: Cavia porcellus; test: as §5; settings: Aorta, read-out: Log EC50 (converted)
Cavia porcellus [30] = species: Cavia porcellus; test: Effective concentration for agonism activity in guinea pig ileal whole segment; settings: read-out: Log EC50 (converted)
Cavia porcellus [31] = species: Cavia porcellus; test: as §7; settings: Aorta, read-out: Log EC50 (converted)
Rattus norvegicus = species: Rattus norvegicus; test: tissue or blood; settings: Aorta, read-out: Log EC50 (converted)
[32] = target: Histamine H1 receptor (Cavia porcellus) (UniProt P31389); test: Intrinsic activity was reported in endothelium-denuded guinea pig(pre contracted with PGF-2 alpha) at a concentration of 10 uM; type: functional; how it was run: as §2
[33] = target: Histamine H1 receptor (Cavia porcellus) (UniProt P31389); test: Relative potency was recorded in endothelium-denuded guinea pig; value ranges from 5.68 to 5.93; type: functional; how it was run: as §6
[34] = target: Histamine H1 receptor (Cavia porcellus) (UniProt P31389); test: Negative logarithm of receptor dissociation constant Kp was reported; type: functional; how it was run: as §3
[35] = target: Histamine H1 receptor (Cavia porcellus) (UniProt P31389); test: Intrinsic activity was reported in guinea pig ileal whole segment.; type: functional
[36] = target: Histamine H1 receptor (Cavia porcellus) (UniProt P31389); test: Intrinsic activity was reported at a concentration of 10 uM; type: functional
[37] = target: Histamine H1 receptor (Rattus norvegicus) (UniProt P31390); test: Relative potency was recorded in relaxed rat aortic rings; value ranges from […] to […]; type: functional, tissue-based; settings: Aorta
Target sequence in this assay (P31390 whole entry): as above

[38] = target: Histamine H1 receptor (Cavia porcellus) (UniProt P31389); test: pA2 was recorded in endothelium-denuded guinea pig(pre contracted with PGF-2 alpha).value ranges from 5.66 to 6.19
[39] = target: Histamine H1 receptor (Rattus norvegicus) (UniProt P31390); test: The compound was evaluated for intrinsic activity i.e. maximum histamine controls relative to contraction evoked by 10 uM PGF2-alpha in relaxed rat aortic rings; type: functional, tissue-based; settings: Aorta
Target sequence in this assay (P31390 whole entry): as above

pA2 [1]: < 5.7
Concentration [2]: 30 nM
Emax [3]: 84
Emax [4]: 72
pKp [5]: 6.04
Concentration [6]: 30 µM
Emax [7]: 100
Emax [8]: 46
Emax [9]: 50
Structure (SMILES): NCCc1c[nH]c(CCC(c2ccccc2)c2ccccc2)n1

Kb [10]: 3720 nM
Kb [11]: 1150 nM
Kb [12]: > 31600 nM
EC50 (Histamine H1 receptor [13]): 83.2 nM
pA2 [1]: < 5.8
pKp [14]: 6.4
Kb [15]: > 1580 nM
Kb (Histamine H2 receptor): 26300 nM
Kb (Histamine H1 receptor [16]): 2.51 nM
EC50 (Histamine H1 receptor [17]): 170 nM
Kb (Histamine H1 receptor [18]): 0.776 nM and 1.38 nM
Kb [19]: 26300 nM
Emax [20]: 51 and 55
Kb [21]: 10.5 nM
EC50 (Histamine H1 receptor [22]): 120 nM
Kb (Histamine H3 receptor): > 1580 nM
Kb [23]: 7760 nM
EC50 (Histamine H1 receptor [24]): 832 nM
Structure (SMILES): CN(C)CCc1c[nH]c(CCC(c2ccccc2)c2ccccc2)n1

Kb [11]: 1020 nM
EC50 (Histamine H1 receptor [13]): 302 nM
pKp [14]: 5.75
Kb (Histamine H2 receptor): 31600 nM
Emax [25]: 89
EC50 (Histamine H1 receptor [17]): 646 nM
Kb (Histamine H1 receptor [18]; in the assay text read “at 5 nM mepyramine” for “at 100 nM mepyramine”): 1.55 nM
Emax [20]: 44 and 47
Kb (Histamine H3 receptor): > 1000 nM
Structure (SMILES): CCNCCc1c[nH]c(CCC(c2ccccc2)c2ccccc2)n1

Relative potency [26]: 331
EC50 (Histamine H1 receptor [13]): 295 nM
pKp [14]: 6.52
Emax [25]: 28
EC50 (Histamine H1 receptor [17]): 1350 nM
Concentration [27]: 100 nM
Relative potency [28]: 67
Emax [20]: 21
Structure (SMILES): c1ccc(C(CCc2nc(CCN3CCCC3)c[nH]2)c2ccccc2)cc1

Structure (SMILES): NCCc1c[nH]cn1 [HISTAMINE]
EC50 (Cavia porcellus [29]): 316 nM
EC50 (Cavia porcellus [30]): 200 nM
EC50 (Cavia porcellus [31]): 2240 nM
EC50 (Rattus norvegicus): 4470 nM

Emax [32]: 0
pA2 [33]: 5.8
pKp [34]: 5.94
Emax [35]: 2
Emax [36]: 0
pA2 [37]: 5.72
pA2 [38]: 5.92
Emax [39]: 0
Structure (SMILES): NCCc1c[nH]c(CCCC(c2ccccc2)c2ccccc2)n1
